Results: ChEMBL document CHEMBL1125920, “Synthesis and biological activity of 5-alkyl-1,7,8-trisubstituted-6-fluoroquinoline-3-carboxylic acids” (1991)
In brackets after ≈: the same amount, converted by molar mass.

Legend:
Streptococcus pyogenes = assay: Antibacterial activity was determined against gram positive organism, Streptococcus pyogenes (C203); assay type: functional
Method in brief: (§1)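 MIC by standard microtitration against a panel of 10 representative Gram-negative and Gram-positive organisms; values reported in µg/mL.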

Klebsiella pneumoniae = assay: Antibacterial activity was determined against gram negative organism, K. pneumoniae (MGH-2); assay type: functional; method in brief: as §1
Enterobacter cloacae = assay: Antibacterial activity against gram negative organism, […] (MA2646); assay type: functional
Bacteria = assay: Antibacterial activity was determined against gram negative organism, Providencia rettgeri. (M1771); assay type: functional; method in brief: as §1
[1] = target: DNA gyrase (Escherichia coli) (UniProt P0AES6+P0AES4)
[2] = MIC ratio measured as the mean MICs of gram-positive bacteria; assay type: functional
Method in brief: (§2)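 Geometric mean of the MICs (µg/mL) over the Gram-negative or the Gram-positive strains of the 10-organism microtitration panel, calculated separately for each class.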

Streptococcus pneumoniae = assay: Antibacterial activity was determined against gram positive organism, Streptococcus pneumoniae (SV-1); assay type: functional; method in brief: as §1
Staphylococcus aureus [3] = assay: Antibacterial activity was determined against gram positive organism, Staphylococcus aureus (H228); assay type: functional; method in brief: as §1
Pseudomonas aeruginosa = assay: Antibacterial activity was determined against gram negative organism, Pseudomonas aeruginosa (UI-18); assay type: functional; method in brief: as §1
[4] = MIC ratio measured as the mean MICs of gram-negative bacteria; assay type: functional; method in brief: as §2
Staphylococcus aureus [5] = assay: Antibacterial activity was determined against gram positive organism, Staphylococcus aureus (UC76); assay type: functional; method in brief: as §1
Escherichia coli = assay: Antibacterial activity was determined against gram negative organism, E. coli(vogel); assay type: functional; method in brief: as §1
Enterococcus faecalis = assay: Antibacterial activity was determined against gram positive organism, Streptococcus faecalis (MGH-2); assay type: functional; method in brief: as §1

Structure (SMILES) | MIC (Streptococcus pyogenes) | MIC (Klebsiella pneumoniae) | MIC (Enterobacter cloacae) | MIC (Bacteria) | DNA cleavage [1] | Ratio [2] | MIC (Streptococcus pneumoniae) | MIC (Staphylococcus aureus [3]) | MIC (Pseudomonas aeruginosa) | Ratio [4] | MIC (Staphylococcus aureus [5]) | MIC (Escherichia coli) | MIC (Enterococcus faecalis)
CCn1cc(C(=O)O)c(=O)c2c(C)c(F)c(N3CC(C)NC(C)C3)cc21 (stereo not drawn) | 3.1 µg/mL (≈ 8.58 µM) | 0.8 µg/mL (≈ 2.21 µM) | 0.4 µg/mL (≈ 1.11 µM) | 1.6 µg/mL (≈ 4.43 µM) | 8.8 µg/mL | 1.2 | 1.6 µg/mL (≈ 4.43 µM) | 1.6 µg/mL (≈ 4.43 µM) | 3.1 µg/mL (≈ 8.58 µM) | 0.79 | 0.2 µg/mL (≈ 0.553 µM) | 0.2 µg/mL (≈ 0.553 µM) | 1.6 µg/mL (≈ 4.43 µM)
CCn1cc(C(=O)O)c(=O)c2cc(F)c(N3CCNCC3)cc21 [NORFLOXACIN] |  |  |  | 0.025 µg/mL (≈ 0.0783 µM) | 1 µg/mL | 0.61 |  |  |  | 0.057 |  |  | 
O=C(O)c1cn(-c2ccc(F)cc2F)c2cc(N3CCNCC3)c(F)cc2c1=O | 0.2 µg/mL (≈ 0.496 µM) | 0.1 µg/mL (≈ 0.248 µM) | 0.05 µg/mL (≈ 0.124 µM) | 0.1 µg/mL (≈ 0.248 µM) |  | 0.17 | 0.1 µg/mL (≈ 0.248 µM) | 0.4 µg/mL (≈ 0.992 µM) | 0.8 µg/mL (≈ 1.98 µM) | 0.11 | 0.05 µg/mL (≈ 0.124 µM) | 0.05 µg/mL (≈ 0.124 µM) | 0.4 µg/mL (≈ 0.992 µM)
CC1CN(c2c(F)cc3c(=O)c(C(=O)O)cn(C4CC4)c3c2F)CCN1 (stereo not drawn) | 0.4 µg/mL (≈ 1.1 µM) |  | 0.05 µg/mL (≈ 0.138 µM) | 0.1 µg/mL (≈ 0.275 µM) | 1 µg/mL | 0.26 | 0.4 µg/mL (≈ 1.1 µM) | 0.2 µg/mL (≈ 0.55 µM) | 0.4 µg/mL (≈ 1.1 µM) | 0.066 | 0.1 µg/mL (≈ 0.275 µM) |  | 0.4 µg/mL (≈ 1.1 µM)
Cc1c(F)c(N2CCC(N)C2)cc2c1c(=O)c(C(=O)O)cn2-c1ccc(F)cc1F (stereo not drawn) | 0.05 µg/mL (≈ 0.12 µM) | 0.1 µg/mL (≈ 0.24 µM) | 0.05 µg/mL (≈ 0.12 µM) | 0.2 µg/mL (≈ 0.479 µM) | 0.37 µg/mL | 0.038 | 0.025 µg/mL (≈ 0.0599 µM) | 0.05 µg/mL (≈ 0.12 µM) | 0.8 µg/mL (≈ 1.92 µM) | 0.13 | 0.013 µg/mL (≈ 0.0311 µM) | 0.05 µg/mL (≈ 0.12 µM) | 0.1 µg/mL (≈ 0.24 µM)
NC1CCN(c2cc3c(cc2F)c(=O)c(C(=O)O)cn3-c2ccc(F)cc2F)C1 (stereo not drawn) | 0.025 µg/mL (≈ 0.062 µM) | 0.05 µg/mL (≈ 0.124 µM) | 0.05 µg/mL (≈ 0.124 µM) | 0.1 µg/mL (≈ 0.248 µM) |  | 0.033 | 0.025 µg/mL (≈ 0.062 µM) | 0.05 µg/mL (≈ 0.124 µM) | 0.4 µg/mL (≈ 0.992 µM) | 0.076 | 0.013 µg/mL (≈ 0.0322 µM) | 0.025 µg/mL (≈ 0.062 µM) | 0.1 µg/mL (≈ 0.248 µM)
NC1CCN(c2c(F)cc3c(=O)c(C(=O)O)cn(C4CC4)c3c2Cl)C1 (stereo not drawn) [CLINAFLOXACIN] | 0.05 µg/mL (≈ 0.137 µM) | 0.025 µg/mL (≈ 0.0683 µM) | 0.025 µg/mL (≈ 0.0683 µM) | 0.025 µg/mL (≈ 0.0683 µM) | 0.5 µg/mL | 0.029 | 0.025 µg/mL (≈ 0.0683 µM) | 0.025 µg/mL (≈ 0.0683 µM) | 0.05 µg/mL (≈ 0.137 µM) | 0.029 | 0.013 µg/mL (≈ 0.0355 µM) | 0.025 µg/mL (≈ 0.0683 µM) | 0.05 µg/mL (≈ 0.137 µM)
Cc1c(F)c(N2CCNCC2)c(Cl)c2c1c(=O)c(C(=O)O)cn2C1CC1 | 0.2 µg/mL (≈ 0.527 µM) | 0.1 µg/mL (≈ 0.263 µM) | 0.05 µg/mL (≈ 0.132 µM) | 0.2 µg/mL (≈ 0.527 µM) | 1.5 µg/mL | 0.087 | 0.1 µg/mL (≈ 0.263 µM) | 0.05 µg/mL (≈ 0.132 µM) | 0.2 µg/mL (≈ 0.527 µM) | 0.087 | 0.025 µg/mL (≈ 0.0658 µM) | 0.025 µg/mL (≈ 0.0658 µM) | 0.2 µg/mL (≈ 0.527 µM)
Cc1c(F)c(N2CCC(N)C2)c(Cl)c2c1c(=O)c(C(=O)O)cn2C1CC1 (stereo not drawn) | 0.05 µg/mL (≈ 0.132 µM) | 0.05 µg/mL (≈ 0.132 µM) | 0.05 µg/mL (≈ 0.132 µM) | 0.05 µg/mL (≈ 0.132 µM) | 0.3 µg/mL | 0.029 | 0.025 µg/mL (≈ 0.0658 µM) | 0.025 µg/mL (≈ 0.0658 µM) | 0.2 µg/mL (≈ 0.527 µM) | 0.05 | 0.013 µg/mL (≈ 0.0342 µM) | 0.013 µg/mL (≈ 0.0342 µM) | 0.05 µg/mL (≈ 0.132 µM)
Cc1c(F)c(N2CCNC(C)C2)cc2c1c(=O)c(C(=O)O)cn2-c1ccc(F)cc1F (stereo not drawn) | 0.1 µg/mL (≈ 0.232 µM) | 0.4 µg/mL (≈ 0.927 µM) | 0.2 µg/mL (≈ 0.464 µM) | 0.8 µg/mL (≈ 1.85 µM) | 1.75 µg/mL | 0.087 | 0.05 µg/mL (≈ 0.116 µM) | 0.1 µg/mL (≈ 0.232 µM) | 1.6 µg/mL (≈ 3.71 µM) | 0.4 | 0.025 µg/mL (≈ 0.0579 µM) | 0.1 µg/mL (≈ 0.232 µM) | 0.4 µg/mL (≈ 0.927 µM)
CCn1cc(C(=O)O)c(=O)c2cc(F)c(N3CCC(N)C3)cc21 (stereo not drawn) | 0.4 µg/mL (≈ 1.25 µM) | 0.2 µg/mL (≈ 0.626 µM) | 0.1 µg/mL (≈ 0.313 µM) | 0.2 µg/mL (≈ 0.626 µM) | 2.5 µg/mL | 0.4 | 0.4 µg/mL (≈ 1.25 µM) | 0.8 µg/mL (≈ 2.51 µM) | 0.8 µg/mL (≈ 2.51 µM) | 0.2 | 0.1 µg/mL (≈ 0.313 µM) | 0.1 µg/mL (≈ 0.313 µM) | 0.8 µg/mL (≈ 2.51 µM)
CCn1cc(C(=O)O)c(=O)c2cc(F)c(N3CCNCC3)c(F)c21 | 3.1 µg/mL (≈ 9.19 µM) | 0.1 µg/mL (≈ 0.296 µM) | 0.1 µg/mL (≈ 0.296 µM) | 0.2 µg/mL (≈ 0.593 µM) | 2.5 µg/mL | 0.27 | 3.1 µg/mL (≈ 9.19 µM) | 1.6 µg/mL (≈ 4.74 µM) | 0.8 µg/mL (≈ 2.37 µM) | 0.17 | 0.4 µg/mL (≈ 1.19 µM) | 0.1 µg/mL (≈ 0.296 µM) | 1.6 µg/mL (≈ 4.74 µM)
